Legend:
[1] = Lipophilicity, log D of the compound; format: physicochemical; details: octanol/water
[2] = system: HepG2; experiment: Induction of phospholipidosis in human HepG2 cells up to 50 uM after 24 hrs by NBD-PE fluorophore-based assay relative to amiodarone; format: cell-based; details: hepg2, 24 h
[3] = molecular target: Somatostatin receptor type 2 (Homo sapiens, UniProt P30874); experiment: Displacement of [125I]somatostatin-14 (Tyr11) from human SSTR2 expressed in CHO dhfr cell membranes after 60 mins by TopCount scintillation counting method
How it was run: (§1)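 Membrane fractions were prepared from CHO dhfr- cells stably transfected with each human SSTR subtype, with a high-expressing single colony selected for each. Membranes in 25 mM Tris-HCl pH 7.4 with 0.1% BSA, EDTA and protease inhibitors were incubated with 50 pM [125I]SST-14 (Tyr11) and a range of compound concentrations for 60 min at room temperature. Excess SST-14 defined nonspecific binding. Samples were filtered on PEI-soaked GF/B filters before counting. IC50 came from pseudo-Hill fitting.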

[4] = molecular target: Somatostatin receptor type 5 (Homo sapiens, UniProt P35346); experiment: Displacement of [125I]somatostatin-14 (Tyr11) from human SSTR5 expressed in CHO dhfr cell membranes after 60 mins by TopCount scintillation counting method; how it was run: as §1
[5] = molecular target: Somatostatin receptor type 3 (Homo sapiens, UniProt P32745); experiment: Displacement of [125I]somatostatin-14 (Tyr11) from human SSTR3 expressed in CHO dhfr cell membranes after 60 mins by TopCount scintillation counting method; how it was run: as §1
[6] = AUC in Sprague-Dawley rat at 1 mg/kg, po after 1 hr; format: ADME, organism-based; parameters: time < 1 hr, dose 1 mg/kg, route oral; details: in vivo
[7] = molecular target: Somatostatin receptor type 4 (Homo sapiens, UniProt P31391); experiment: Displacement of [125I]somatostatin-14 (Tyr11) from human SSTR4 expressed in CHO dhfr cell membranes after 60 mins by TopCount scintillation counting method; how it was run: as §1
[8] = Plasma concentration in Sprague-Dawley rat at 0.3 mg/kg, iv after 5 mins; format: ADME, organism-based
[9] = Oral bioavailability in Sprague-Dawley rat at 1 mg/kg after 1 hr; format: ADME, organism-based; details: in vivo
[10] = Cmax in Sprague-Dawley rat at 1 mg/kg, po after 1 hr; format: ADME, organism-based; parameters: dose 1 mg/kg, route oral; details: in vivo
[11] = MRT in Sprague-Dawley rat at 0.3 mg/kg, iv; format: ADME, organism-based; details: in vivo
[12] = species on record: Rattus norvegicus; experiment: Antidiabetic activity in Wistar rat type 2 diabetic model assessed as inhibition of glucose excursion up to 60 mins by meal tolerance test; format: functional; details: 1 h, read-out: MED
How it was run: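 Female Wistar fatty rats were fasted overnight and then dosed orally with vehicle or compound, followed by a liquid meal challenge (20 kcal/kg). Plasma glucose was followed over time. The read-out was AUC of delta plasma glucose, and a minimum effective dose was determined.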

[13] = Total clearance in Sprague-Dawley rat at 0.3 mg/kg, iv after 1 hr; format: ADME, organism-based; details: in vivo
[14] = Volume of distribution at steady state in Sprague-Dawley rat at 0.3 mg/kg, iv after 1 hr; format: ADME, organism-based; details: in vivo, read-out: Vdss
[15] = AUC in Sprague-Dawley rat at 0.3 mg/kg, iv after 1 hr; format: ADME, organism-based; parameters: time < 1 hr, dose 0.3 mg/kg, route intravenous; details: in vivo
[16] = species on record: Rattus norvegicus; experiment: Inhibition of hypoglycemia-induced glucagon secretion in Sprague-Dawley rat pretreated for 1 hr followed by insulin addition measured after 30 mins post insulin secretion by radioimmunoassay; format: functional
How it was run: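 SD rats were given compound orally, then insulin 2 IU/kg s.c. 1 h after dosing. Tail-vein blood was drawn 30 min after insulin, and plasma glucagon was measured by radioimmunoassay. Values are means ± SD (n = 6), compared with vehicle by one-tailed Williams' test. ED50 was derived from the dose-response.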

[17] = molecular target: Somatostatin receptor type 1 (Homo sapiens, UniProt P30872); experiment: Displacement of [125I]somatostatin-14 (Tyr11) from human SSTR1 expressed in CHO dhfr cell membranes after 60 mins by TopCount scintillation counting method; how it was run: as §1
[18] = MRT in Sprague-Dawley rat at 1 mg/kg, po; format: ADME, organism-based; details: in vivo
[19] = Tmax in Sprague-Dawley rat at 1 mg/kg, po after 1 hr; format: ADME, organism-based; details: in vivo

Chain of Somatostatin receptor type 2 (P30874 whole entry): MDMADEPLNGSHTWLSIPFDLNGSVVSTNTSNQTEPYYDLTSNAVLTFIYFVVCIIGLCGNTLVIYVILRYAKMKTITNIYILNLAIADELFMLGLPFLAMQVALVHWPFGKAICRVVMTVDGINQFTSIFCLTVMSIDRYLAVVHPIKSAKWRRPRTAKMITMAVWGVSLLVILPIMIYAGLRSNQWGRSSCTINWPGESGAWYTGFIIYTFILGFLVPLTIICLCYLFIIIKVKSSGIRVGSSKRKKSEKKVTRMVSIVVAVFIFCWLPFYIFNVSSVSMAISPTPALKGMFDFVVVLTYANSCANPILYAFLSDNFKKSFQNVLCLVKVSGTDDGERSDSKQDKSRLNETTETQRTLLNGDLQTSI
Chain of Somatostatin receptor type 5 (P35346 whole entry): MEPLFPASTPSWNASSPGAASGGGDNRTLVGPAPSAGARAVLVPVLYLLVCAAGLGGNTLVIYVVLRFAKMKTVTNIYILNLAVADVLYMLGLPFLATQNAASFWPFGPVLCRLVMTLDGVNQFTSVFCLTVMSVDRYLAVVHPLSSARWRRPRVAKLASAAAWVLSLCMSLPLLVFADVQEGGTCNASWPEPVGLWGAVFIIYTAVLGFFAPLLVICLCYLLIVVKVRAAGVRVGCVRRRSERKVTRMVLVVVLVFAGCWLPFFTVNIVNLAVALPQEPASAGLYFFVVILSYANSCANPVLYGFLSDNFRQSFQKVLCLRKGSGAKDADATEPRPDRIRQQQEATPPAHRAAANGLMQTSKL
Chain of Somatostatin receptor type 1 (P30872 whole entry): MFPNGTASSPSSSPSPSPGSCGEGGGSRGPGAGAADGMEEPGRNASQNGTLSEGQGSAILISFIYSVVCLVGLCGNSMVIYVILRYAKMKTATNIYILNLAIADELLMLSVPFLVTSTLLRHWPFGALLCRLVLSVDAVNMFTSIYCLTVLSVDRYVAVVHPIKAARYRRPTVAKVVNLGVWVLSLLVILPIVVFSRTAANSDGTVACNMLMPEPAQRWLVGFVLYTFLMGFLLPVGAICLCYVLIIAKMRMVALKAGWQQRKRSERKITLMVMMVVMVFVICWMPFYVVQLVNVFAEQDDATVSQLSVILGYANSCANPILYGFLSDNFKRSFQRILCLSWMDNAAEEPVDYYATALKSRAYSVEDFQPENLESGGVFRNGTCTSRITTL
Chain of Somatostatin receptor type 3 (P32745 whole entry): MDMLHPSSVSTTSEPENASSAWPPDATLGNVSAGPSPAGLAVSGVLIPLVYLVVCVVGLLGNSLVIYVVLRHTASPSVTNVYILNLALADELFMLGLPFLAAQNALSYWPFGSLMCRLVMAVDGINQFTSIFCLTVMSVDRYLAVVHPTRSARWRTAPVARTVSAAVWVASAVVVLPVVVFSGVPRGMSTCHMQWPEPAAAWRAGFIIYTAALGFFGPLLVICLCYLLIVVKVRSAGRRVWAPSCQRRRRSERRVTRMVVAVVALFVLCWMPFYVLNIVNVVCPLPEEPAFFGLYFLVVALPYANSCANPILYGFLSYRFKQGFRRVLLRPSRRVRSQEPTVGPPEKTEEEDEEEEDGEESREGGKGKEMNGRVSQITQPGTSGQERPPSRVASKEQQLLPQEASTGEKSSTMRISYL
Chain of Somatostatin receptor type 4 (P31391 whole entry): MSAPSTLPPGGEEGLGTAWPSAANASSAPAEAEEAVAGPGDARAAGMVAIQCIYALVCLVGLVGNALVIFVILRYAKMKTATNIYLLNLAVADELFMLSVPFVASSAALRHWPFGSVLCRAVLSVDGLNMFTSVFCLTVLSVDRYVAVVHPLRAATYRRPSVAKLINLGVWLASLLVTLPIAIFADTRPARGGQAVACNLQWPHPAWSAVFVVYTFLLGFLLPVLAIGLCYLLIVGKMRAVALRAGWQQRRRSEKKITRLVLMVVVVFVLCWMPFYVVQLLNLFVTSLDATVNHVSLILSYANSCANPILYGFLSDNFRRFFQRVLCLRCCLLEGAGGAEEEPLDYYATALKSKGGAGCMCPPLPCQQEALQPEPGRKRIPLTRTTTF

Structure (SMILES) | logD [1] | IC50 [3] [nM] | Activity [2] [%] | also measured
CCOc1ccc(CN(C)C)cc1NC(=O)[C@H](NC(=O)N1CCN(C(=O)C2CCC2)CC1)[C@@H](C)c1c[nH]c2ccccc12 | 0.73 | 2.1 | 32 | 
CC(=O)c1ccc(CN(C)C)cc1NC(=O)[C@H](NC(=O)N1CCN(C(=O)C2CCC2)CC1)[C@@H](C)c1c[nH]c2ccccc12 | 1.04 | 1.8 | 46 | 
CCOc1ccc(CN(C)C)cc1NC(=O)[C@H](NC(=O)N1CCC(C(=O)c2nccs2)CC1)[C@@H](C)c1c[nH]c2ccccc12 | 1.35 | 2 | 74 | 
CC(=O)c1ccc(CN(C)C)cc1NC(=O)[C@H](NC(=O)N1CCN(C(=O)C(C)(C)C)CC1)[C@@H](C)c1c[nH]c2ccccc12 | 0.68 | 0.98 | 36 | 
CCOc1ccc(CN(C)C)cc1NC(=O)[C@H](NC(=O)N1CCC(C(=O)c2ccco2)CC1)[C@@H](C)c1c[nH]c2ccccc12 | 1.14 | 2.3 | 54 | 
C[C@@H](c1c[nH]c2ccccc12)[C@@H](NC(=O)N1CCN(C(=O)C(C)(C)C)CC1)C(=O)Nc1cc(CN(C)C)ccc1OC(F)(F)F | 2.18 | 2.8 | 48 | 
CCOc1ccc(CN(C)C)cc1NC(=O)[C@H](NC(=O)N1CCN(C(=O)C(C)(C)C)CC1)[C@@H](C)c1c[nH]c2ccccc12 | 1.09 | 2.3 | 38 | 
CCOc1ccc(CN(C)C)cc1NC(=O)[C@H](NC(=O)N1CCC(C(=O)C(C)C)CC1)[C@@H](C)c1c[nH]c2ccccc12 | 1.5 | 1.1 | 63 | 
CCOc1ccc(CN(C)C)cc1NC(=O)[C@H](NC(=O)N1CCC(C(=O)c2cccs2)CC1)[C@@H](C)c1c[nH]c2ccccc12 | 1.89 | 0.58 | 98 | 
CC(=O)c1ccc(CN(C)C)cc1NC(=O)[C@H](NC(=O)N1CCC(C(=O)c2cccs2)CC1)[C@@H](C)c1c[nH]c2ccccc12 | 1.84 | 0.68 | 91 | 
CCOc1ccc(CN(C)C)cc1NC(=O)[C@H](NC(=O)N1CCC(C(=O)C2CCC2)CC1)[C@@H](C)c1c[nH]c2ccccc12 | 1.55 | 0.6 | 75 | 
CCOc1ccc(CN(C)C)cc1NC(=O)[C@H](NC(=O)N1CCC(C(=O)c2ccccn2)CC1)[C@@H](C)c1c[nH]c2ccccc12 | 1.57 | 2.6 | 81 | 
CC(=O)c1ccc(CN(C)C)cc1NC(=O)[C@H](NC(=O)N1CCC(C(=O)C(C)C)CC1)[C@@H](C)c1c[nH]c2ccccc12 | 1.44 | 2 | 58 | 
CC(=O)c1ccc(CN(C)C)cc1NC(=O)[C@H](NC(=O)N1CCC(C(=O)C2CCC2)CC1)[C@@H](C)c1c[nH]c2ccccc12 | 1.5 | 0.69 | 84 | 
CCOc1ccc(CN(C)C)cc1NC(=O)[C@H](NC(=O)N1CCC(C(=O)CC(C)C)CC1)[C@@H](C)c1c[nH]c2ccccc12 | 2.01 | 0.89 | 76 | 
CCCCc1oc2ccccc2c1C(=O)c1cc(I)c(OCCN(CC)CC)c(I)c1 [AMIODARONE] |  |  | 100 | 

Further lines, with some results ahead:

logD [1] | IC50 [3] [nM] | Structure (SMILES) | Activity [2] [%] | also measured
2.22 | 0.2 | CCOc1ccc(CN(C)C)cc1NC(=O)[C@H](NC(=O)N1CCN(c2ccc(F)cc2)CC1)[C@@H](C)c1c[nH]c2ccccc12 | 99 | 
2.73 | 0.53 | C[C@@H](c1c[nH]c2ccccc12)[C@@H](NC(=O)N1CCN(c2ccc(F)cc2)C(=O)C1)C(=O)Nc1cc(CN(C)C)ccc1OC(F)(F)F | 50 | 
1.59 | 0.31 | CC(=O)c1ccc(CN(C)C)cc1NC(=O)[C@H](NC(=O)N1CCN(c2ccc(F)cc2)C(=O)C1)[C@@H](C)c1c[nH]c2ccccc12 | 37 | 
3 | 0.2 | CCOc1ccc(CN(C)C)cc1NC(=O)[C@H](NC(=O)N1CCC(c2ccccc2)CC1)[C@@H](C)c1c[nH]c2ccccc12 | 111 | IC50 [4]: > 100 nM
1.81 | 0.24 | CC(=O)c1ccc(CN(C)C)cc1NC(=O)[C@H](NC(=O)N1CCN(c2ccc(F)cc2C)C(=O)C1)[C@@H](C)c1c[nH]c2ccccc12 | 30 | 
1.86 | 0.2 | CCOc1ccc(CN(C)C)cc1NC(=O)[C@H](NC(=O)N1CCN(c2ccc(F)cc2C)C(=O)C1)[C@@H](C)c1c[nH]c2ccccc12 | 47 | 
1.65 | 0.2 | CCOc1ccc(CN(C)C)cc1NC(=O)[C@H](NC(=O)N1CCN(c2ccc(F)cc2)C(=O)C1)[C@@H](C)c1c[nH]c2ccccc12 | 36 | 
2.95 | 0.17 to 0.27 | Cc1cc(F)ccc1N1CCN(C(=O)N[C@@H](C(=O)Nc2cc(CN(C)C)ccc2OC(F)(F)F)[C@@H](C)c2c[nH]c3ccccc23)CC1=O | 58 | IC50 [5]: 360 nM; AUC at 1 h [6]: 22.9 ng·h/mL; IC50 [7]: 100 nM; concentration at 5 min [8]: 194 ng/mL; bioavailability [9]: 5.8%; Cmax [10]: 10.3 ng/mL; MRT [11]: 2.57 h; minimal effective dose [12]: 3 mg/kg; clearance [13]: 43.5 mL/min/kg; Vd [14]: 6.63 L/kg; IC50 [4]: 1700 nM; AUC at 1 h [15]: 119 ng·h/mL; ED50 [16]: 1.1 mg/kg; IC50 [17]: 5100 nM; MRT [18]: 5.69 h; Tmax [19]: 0.83 h
